In ChEMBL document CHEMBL1681731, “Synthesis, in vitro anti-inflammatory and cytotoxic evaluation, and mechanism of action studies of 1-benzoyl-β-carboline and 1-benzoyl-3-carboxy-β-carboline derivatives” (Bioorg Med Chem, 2011):
Activity calls are given as the source filed them. No cut-off for these calls is given here.

Columns and labels:
[1] = Cytotoxicity activity against human KBVIN cells assessed as growth inhibition at 10 ug/ml after 72 hrs sulforhodamine B assay; assay type: functional
Outline: (§1)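 Cells kept in RPMI-1640/10% FBS with antibiotics at 37 °C, 5% CO2. Trypsinized cells seeded and given compound from DMSO-diluted stock. Incubated 72 h, then fixed with 10% TCA. Stained 10 min with 0.4% sulforhodamine B in 1% HOAc, washed, dye dissolved in 10 mM Trizma. A515 read; growth relative to net protein increase of controls.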

RAW264.7 [2] = assay: Antiinflammatory activity against mouse RAW264.7 cells assessed as reduction of lipopolysaccharide/interferon-gamma induced PGE2 production at 10 uM after 18 hrs; assay type: functional; conditions: RAW264.7, 18 h
Outline: (§2)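 RAW 264.7 macrophages (passages 9–20) stimulated with LPS/IFN-γ; compound tested at 1, 3 and 10 µM. Supernatant PGE2 measured by competitive EIA: anti-PGE2 antibody plus peroxidase-PGE2 tracer, 1 h RT; TMB/H2O2 30 min; H2SO4 stop; A450. Results given as % inhibition.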

[3] = Antiinflammatory activity against mouse […] cells assessed as inhibition of lipopolysaccharide/interferon-gamma induced nitric oxide production; assay type: functional, cell-based; conditions: Mus musculus; read-out: EC50
Outline: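 RAW 264.7 cells in DMEM/10% FCS, passages 9–20. Nitrite induced by LPS (1 µg/mL) plus IFN-γ (50 U/mL) for 18 h with or without compound. Griess reagent (1% sulfanilamide, 0.1% naphthylenediamine in 5% H3PO4) read at OD550. EC50 calculated.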

DU-145 = assay: Cytotoxicity activity against human DU145 cells assessed as growth inhibition at 10 ug/ml after 72 hrs sulforhodamine B assay; assay type: functional; conditions: DU-145, 72 h; outline: as §1
RAW264.7 [4] = assay: Antiinflammatory activity against mouse RAW264.7 cells assessed as reduction of lipopolysaccharide/interferon-gamma induced PGE2 production at 1 uM by EIA; assay type: functional; outline: as §2
Mus musculus = species on record: Mus musculus; assay: (§3) Cytotoxicity against mouse […] cells by MTT assay; assay type: functional
Outline: (§4)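 Viability of RAW 264.7 cells taken as mitochondrial reduction of MTT to formazan. Formazan read at OD550.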

[5] = Antiinflammatory activity against human neutrophil assessed as inhibition of N-formyl-l-methionyl phenylalanine/cytochalasin B-induced superoxide anion generation by spectrophotometry; assay type: functional, cell-based
Outline: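 Ferricytochrome c (0.5 mg/mL) reduction, SOD-inhibitable, with 1 mM Ca2+. Neutrophils (6 × 10^5 cells/mL) equilibrated 2 min at 37 °C, then drug or 0.1% DMSO for 5 min. Cytochalasin B 1 µg/mL preincubation, then 100 nM FMLP for 3 min. A550 monitored continuously with stirring. IC50 computed; mean ± SEM, n = 3.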

A549 = assay: Cytotoxicity activity against human A549 cells assessed as growth inhibition at 10 ug/ml after 72 hrs sulforhodamine B assay; assay type: functional; conditions: A549, 72 h; outline: as §1
RAW264.7 [6] = assay: Antiinflammatory activity against mouse RAW264.7 cells assessed as reduction of lipopolysaccharide/interferon-gamma induced PGE2 production at 3 uM after 18 hrs; assay type: functional; conditions: RAW264.7, 18 h; outline: as §2
KB = assay: Cytotoxicity activity against human KB cells assessed as growth inhibition at 10 ug/ml after 72 hrs sulforhodamine B assay; assay type: functional; outline: as §1
[7] = Antiinflammatory activity against human neutrophil assessed as inhibition of N-formyl-l-methionyl phenylalanine/cytochalasin B-induced elastase release; assay type: functional, cell-based
Outline: (§5)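 Neutrophils (6 × 10^5/mL) supplemented with 100 µM MeO-Suc-Ala-Ala-Pro-Val-p-nitroanilide, equilibrated 2 min at 37 °C, then given drug or 0.1% DMSO vehicle for 5 min. Activated with 100 nM FMLP plus 0.5 µg/mL cytochalasin B. Absorbance at 405 nm followed continuously. Release expressed as percent of drug-free activated control. IC50 computed; mean ± SEM, n = 3.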

[8] = as §3; assay type: functional; outline: as §4
[9] = tested on: Radical scavenging activity; assay: Antioxidant activity assessed as residual DPPH radical scavenging activity; assay type: functional
[10] = Therapeutic index, ratio of CC50 for mouse […] cells to EC50 for inhibition of lipopolysaccharide/interferon-gamma induced nitric oxide production in mouse […] cells; assay type: cell-based; conditions: read-out: TI
RAW264.7 [11] = assay: Inhibition of lipopolysaccharide/interferon gamma-induced iNOS expression in mouse RAW264.7 cells by Western blot analysis; assay type: functional, cell-based
Outline: (§6)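 RAW 264.7 cells lysed in ice-cold RIPA buffer (25 mM Tris–HCl pH 7.2, SDS, Triton, deoxycholate, protease/phosphatase inhibitors). Protein assayed, run on 7.5% SDS-PAGE and transferred to nitrocellulose. Probed for iNOS or COX2 with HRP-anti-IgG secondary, detected by ECL. Blot re-probed for α-tubulin.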

Neutrophil [12] = assay: Antiinflammatory activity against human neutrophil assessed as inhibition of N-formyl-l-methionyl phenylalanine-induced phosphorylation of AKT by Western blot analysis; assay type: functional, cell-based
Outline: (§7)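 Neutrophils given drug for 5 min at 37 °C, then FMLP (0.1 µM) for 0.5 min. Stopped on ice and centrifuged at 4 °C. Pellets lysed in HEPES pH 7.4 Triton buffer with phosphatase and protease inhibitors; 14,000 g 20 min spin. Lysate proteins run on 12% SDS-PAGE, immunoblotted, detected by ECL.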

RAW264.7 [13] = assay: Inhibition of lipopolysaccharide/interferon gamma-induced COX2 expression in mouse RAW264.7 cells by Western blot analysis; assay type: functional, cell-based; outline: as §6
Neutrophil [14] = assay: Antiinflammatory activity against human neutrophil assessed as inhibition of N-formyl-l-methionyl phenylalanine-induced phosphorylation of JNK by Western blot analysis; assay type: functional, cell-based; outline: as §7
[15] = Antiinflammatory activity against cytochalasin B pretreated human neutrophil assessed as inhibition of elastase release; assay type: functional; outline: as §5

EC50 [3] [µM]	IC50 [5] [µM]	IC50 [7] [µM]	Structure (SMILES)	GI50 [1] [µM]	inhibition at 10 µM (RAW264.7 [2]) [%]	GI50 (DU-145) [µM]	inhibition at 1 µM (RAW264.7 [4]) [%]	CC50 (Mus musculus)	GI50 (A549) [µM]	inhibition at 3 µM (RAW264.7 [6]) [%]	GI50 (KB) [µM]	CC50 [8] [µM]	Activity [9]	selectivity ratio [10]	Activity (RAW264.7 [11])	inhibition (Neutrophil [12])	Activity (RAW264.7 [13])	inhibition (Neutrophil [14])	INH [15] [µM]
6.65	5.03	> 30	CC(=O)c1nccc2c1[nH]c1ccccc12	> 40	59	> 40	0	Non-toxic	> 40	0	> 40	–	–	–	–	–	–	–	–
2.94	6.65	6.21	O=C(O)c1cc2c([nH]c3ccccc32)c(C(=O)c2ccc([N+](=O)[O-])cc2)n1	> 40	100	> 40	0	–	> 40	92	> 40	15	inactive	5	–	–	–	–	–
3.65	17.7	13.4	O=C(O)c1cc2c([nH]c3ccccc32)c(C(=O)c2ccccc2)n1	> 40	90	> 40	0	–	> 40	12	> 40	564	inactive	155	–	–	–	–	–
0.25	> 30	> 30	CC(=O)c1nc(C(=O)O)cc2c1[nH]c1ccccc12	> 40	0	> 40	0	Non-toxic	> 40	0	> 40	–	–	–	–	–	–	–	–
2.88	17.6	13.2	O=C(O)c1cc2c([nH]c3ccccc32)c(C(=O)c2ccccc2[N+](=O)[O-])n1	> 40	100	> 40	0	–	> 40	97	> 40	12.8	inactive	4	–	–	–	–	–
6.96	5.33	3.07	O=C(O)c1cc2c([nH]c3ccccc32)c(C(=O)c2ccccc2Br)n1	> 40	96	> 40	0	–	> 40	78	> 40	524	inactive	75	–	–	–	–	–
0.57	2.05	2.78	O=C(O)c1cc2c([nH]c3ccccc32)c(C(=O)c2cccc(Br)c2)n1	> 40	–	> 40	100	–	> 40	100	> 40	29.4	inactive	51	Active	Active	Active	Active	–
2.96	> 30	–	COc1cccc(C(=O)c2nccc3c2[nH]c2ccccc23)c1	> 40	98	> 40	0	–	> 40	71	> 40	16.3	–	6	–	–	–	–	13.2
2.58	5.36	14.8	Cc1ccccc1C(=O)c1nc(C(=O)O)cc2c1[nH]c1ccccc12	> 40	100	> 40	0	–	> 40	82	> 40	–	inactive	> 2000	–	–	–	–	–
0.53	2.28	1.99	O=C(O)c1cc2c([nH]c3ccccc32)c(C(=O)c2ccc(Br)cc2)n1	> 40	–	> 40	98	–	> 40	100	> 40	10.7	inactive	20	–	–	–	–	–
4.94	> 30	> 30	Cc1ccc(C(O)c2nccc3c2[nH]c2ccccc23)cc1 (stereo not given)	9.29	–	13.8	15	Non-toxic	26.6	29	20.6	–	–	> 100	–	–	–	–	–
0.2	> 30	> 30	Cc1cccc(C(=O)c2nccc3c2[nH]c2ccccc23)c1	> 40	–	> 40	97	–	> 40	100	> 40	23.7	–	120	Active	–	Active	–	–
